SMILES strings stand for the structures. The source made the active and inactive calls. The rule behind the calls is not given here.

The subject of test [1] is Pseudomonas aeruginosa. The experiment in a line: Inhibition of quorum sensing activity in wild-type Pseudomonas aeruginosa PA14 assessed as inhibition of pyocyanin production at 100 uM by spectrophotometry relative to control. Format: functional. In a few lines: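 Wild-type P. aeruginosa PA14 cultures exposed to compound at 100 μM. Pyocyanin read as absorbance at 695 nm. Efficacy scaled so that wild-type pyocyanin level = 0% and absorbance equal to background medium = 100%.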

Test [2] concerns Pseudomonas aeruginosa. The experiment in a line: Antimicrobial activity against wild-type Pseudomonas aeruginosa PA14. Format: functional.

As to `O=C(CCCCCOc1cccc(I)c1)Nc1ccnc(C(F)(F)F)c1`, the Efficacy in test [1] stood at 95%. The outcome in test [2] was inactive.
Take `O=C(CCCCCOc1ccc(F)cc1F)Nc1ccnc(C(F)(F)F)c1`: the Efficacy in test [1] is recorded as 49%. For the same compound, the result in test [2] was inactive.
The matching figures for `CCCCCCCCCCCC(=O)Nc1ccncn1`: 55% and “inactive”.
The matching figures for `CCCCCCCCCC(=O)CC(=O)Nc1cccnc1`: 10% and “inactive”.
As to `CCCCCCCCCC(=O)CC(=O)Nc1ccc2c(c1)c1ccccc1n2CC`, the Efficacy in test [1] is 9.3%. Besides, in test [2], the result was inactive.
The matching figures for `O=C(CCCCCOc1cccc(C(F)(F)F)c1)Nc1ccnc(C(F)(F)F)c1`: 59% and “inactive”.
For `COc1cc(NC(=O)CCCCCOc2cccc(Br)c2)nc(OC)n1`, in that order: 15% and “inactive”.
The matching figures for `O=C(CCCCCOc1cccc(Br)c1)Nc1cc(C(F)(F)F)cc(C(F)(F)F)c1`: 44% and “inactive”.
Regarding `CCCCCCCCCCCCNC(=O)Cc1c[nH]c2ccccc12`, in test [1], the Efficacy was found to be 0.6%. Moreover, the outcome in test [2] was inactive.
The matching figures for `CCCCCCCCCCCCNC(=O)c1ccncc1`: 13% and “inactive”.
Take `O=C(CCCCC#Cc1cccc(F)c1)Nc1ccnc(C(F)(F)F)c1`: the Efficacy in test [1] was 97%. Besides, in test [2], the outcome was inactive.
The matching figures for `O=C(CCCCCCc1cccc(F)c1)Nc1ccnc(C(F)(F)F)c1`: 96% and “inactive”.
The matching figures for `O=C(CCCCCOc1cccc(Br)c1)Nc1cccc(C(F)(F)F)c1`: 62% and “inactive”.
The matching figures for `COc1nccc(NC(=O)CCCCCOc2cccc(Br)c2)n1`: 16% and “inactive”.
`CCCCCCCCCCCC(=O)O/N=C1\COc2ccccc21`: the Efficacy in test [1] was found to be 12%. The outcome in test [2] was inactive.
For `CCCCCCCCCCCCNC(=O)c1c[nH]c2ccccc12`, in that order: 4.4% and “inactive”.
The matching figures for `CCCCCCCCCCCCNC(=O)c1cc2ccccc2n1C`: -9.2% and “inactive”.
For `O=C(CCCOc1cccc(Br)c1)Nc1ccnc(C(F)(F)F)c1`, in that order: 43% and “inactive”.
With `CCCCCCCCCCCC(=O)Nc1ccnc(C(F)(F)F)c1`, the Efficacy in test [1] was 27%. Besides, the result in test [2] was inactive.
The matching figures for `O=C(CCCCCNc1cccc(F)c1)Nc1ccnc(C(F)(F)F)c1`: 100% and “inactive”.
For `COc1cc(NC(=O)CCCCCOc2cccc(Br)c2)ccn1`, in that order: 73% and “inactive”.
The matching figures for `O=C(CCCCCOc1ccccc1O)Nc1ccnc(C(F)(F)F)c1`: 95% and “inactive”.
Take `O=C(CCCCCOc1cccc(Br)c1)Nc1ccncc1`: the Efficacy in test [1] came to 53%. For the same compound, the outcome in test [2] was inactive.
The matching figures for `O=C(CCCCCOc1c(F)cccc1F)Nc1ccnc(C(F)(F)F)c1`: 66% and “inactive”.
As for `CCCCCCCCCCCC(=O)Nc1ccncc1C(F)(F)F`, the Efficacy in test [1] is listed as -17%. Moreover, the result in test [2] was inactive.
For the compound `CCCCCCCCCCCC(=O)Nc1ccnc(C)c1`, in test [1], the Efficacy is -19%. The outcome in test [2] was inactive.
In the case of `COc1cc(NC(=O)CCCCCOc2cccc(Br)c2)ncn1`, the Efficacy in test [1] is 41%. For the same compound, the result in test [2] was inactive.
For `CCCCCCCCCCCC(=O)Nc1cnccn1`, in that order: -38% and “inactive”.
For `CCCCCCCCCCCC(=O)Nc1ncccn1`, in that order: 23% and “inactive”.
For `CCCCCCCCCCCCCCCCOC(=O)C1COc2ccccc21` (configuration not stated), in that order: 1.5% and “inactive”.
For `CCCCCCCCCC(=O)CC(=O)Nc1ccnc(F)c1`, the Efficacy in test [1] is -8.5%. For the same compound, the result in test [2] was inactive.
The matching figures for `N#Cc1cccc(OCCCCCC(=O)Nc2ccnc(C(F)(F)F)c2)c1`: 0.48% and “inactive”.
For `O=C(CCCCCOc1c(F)c(F)c(F)c(F)c1F)Nc1ccnc(C(F)(F)F)c1`, the Efficacy in test [1] is reported as 21%. Also, the outcome in test [2] was inactive.
For `CCCCCCCCCC(=O)CC(=O)Nc1cnccn1`, in that order: 21% and “inactive”.
On to `CCCCCCCCCCCC(=O)N1CCN(c2ccncc2)CC1`, for which the Efficacy in test [1] was -42%. Moreover, the result in test [2] was inactive.
For `CCCCCCCCCCCC(=O)Nc1ccncc1`, in that order: 28% and “inactive”.
As for `O=C(CCCOc1cccc(Br)c1)Nc1ccncc1`, the Efficacy in test [1] is reported as 21%. Further, the outcome in test [2] was inactive.
For `O=C(CCCCOc1cccc(Br)c1)Nc1ccnc(C(F)(F)F)c1`, in that order: 95% and “inactive”.
For `CCCCCCCCCCCC(=O)Nc1ccc2oc3c(c2c1)CCCC3`, in that order: 6.1% and “inactive”.
The matching figures for `CCCCCCCCCCCC(=O)NCc1ccncc1`: 7.7% and “inactive”.
For the compound `O=C(CCCCCOc1ccccc1Br)Nc1ccnc(C(F)(F)F)c1`, in test [1], the Efficacy turned out to be 94%. In addition, the result in test [2] was inactive.
Consider `Cc1cccc(OCCCCCC(=O)Nc2ccnc(C(F)(F)F)c2)c1`, for which, in test [1], the Efficacy is 81%. The outcome in test [2] was inactive.
Consider `O=C(CCCCCOc1cccc(Br)c1)Nc1ccncc1C(F)(F)F`, for which the Efficacy in test [1] is 15%. For the same compound, the outcome in test [2] was inactive.
For `CCCCCCCCCCCC(=O)Nc1cc(C)nc2ccccc12`, in that order: -24% and “inactive”.
The matching figures for `CCCCCCCCCC(=O)CC(=O)Nc1ccccn1`: 44% and “inactive”.
The matching figures for `COc1cc(NC(=O)CC(=O)CCCOc2cccc(Br)c2)ccn1`: 40% and “inactive”.
Turning to `O=C(CCCCCOc1cccc(Br)c1)Nc1ccncn1`, the Efficacy in test [1] is listed as 27%. Besides, the outcome in test [2] was inactive.
For `CCCCCCCCCCCC(=O)Nc1ccnc(Br)c1`, in that order: 34% and “inactive”.
The matching figures for `COc1cc(NC(=O)CCCCCCCOc2cccc(Br)c2)ccn1`: 60% and “inactive”.
In the case of `CCCCCCCCCCCC(=O)Nc1c(F)c(F)nc(F)c1F`, the Efficacy in test [1] is reported as -12%. Moreover, the result in test [2] was inactive.
For `CCCCCCCCCC(=O)CC(=O)Nc1ccncn1`, in that order: 64% and “inactive”.
The matching figures for `CCCCCCCCCCCC(=O)Nc1ccnc(OC)c1`: -5.1% and “inactive”.
For `COc1cc(NC(=O)CCCOc2cccc(Br)c2)ccn1`, in that order: 20% and “inactive”.
On to `O=C(CCCCCOc1cccc(Br)c1)Nc1ccnc(F)c1`, for which the Efficacy in test [1] is on record as 31%. For the same compound, the result in test [2] was inactive.
The matching figures for `COc1cc(NC(=O)CCCCCCOc2cccc(Br)c2)ccn1`: 75% and “inactive”.
For `CCCCCCCCCCCC(=O)OCc1ccncc1`, in that order: -15% and “inactive”.
For `CCCCCCCCCCCC(=O)Nc1cccnc1`, in that order: 34% and “inactive”.
Turning to `CCCCCCCCCC(=O)CC(=O)Nc1ccnc(OC)c1`, the Efficacy in test [1] is 24%. In test [2], the result was inactive.
For `O=C(CCCCCOc1cccc(Cl)c1)Nc1ccnc(C(F)(F)F)c1`, the Efficacy in test [1] stood at 101%. For the same compound, in test [2], the result was inactive.
For `CCCCCCCCCCCC(=O)Nc1ccccn1`, in test [1], the Efficacy turned out to be 55%. Also, in test [2], the outcome was inactive.
In the case of `O=C(CCCCCOc1ccc(Br)cc1)Nc1ccnc(C(F)(F)F)c1`, the Efficacy in test [1] came out at 88%. For the same compound, in test [2], the outcome was inactive.
For `O=C(CCCCCCOc1cccc(Br)c1)Nc1ccnc(C(F)(F)F)c1`, in that order: 23% and “inactive”.
For `O=C(CCCCCOc1ccccc1F)Nc1ccnc(C(F)(F)F)c1`, in that order: 78% and “inactive”.
Turning to `O=C(CCCCCOc1cccc([N+](=O)[O-])c1)Nc1ccnc(C(F)(F)F)c1`, the Efficacy in test [1] is 39%. For the same compound, the result in test [2] was inactive.
The matching figures for `CCCCCCCCCC(=O)CC(=O)Nc1ncccn1`: -0.51% and “inactive”.
`O=C(CCCOc1cccc(Br)c1)Nc1ccnc(F)c1`: the Efficacy in test [1] is 32%. Also, the result in test [2] was inactive.
For `CCCCCCCCCCCC(=O)Nc1ccc2[nH]ccc2c1`, in that order: -11% and “inactive”.
For `O=C(CCCCCSc1cccc(F)c1)Nc1ccnc(C(F)(F)F)c1`, in that order: 94% and “inactive”.
The matching figures for `COc1cc(NC(=O)CCCCOc2cccc(Br)c2)ccn1`: 81% and “inactive”.
`Cc1cc(NC(=O)CCCCCOc2cccc(Br)c2)ccn1`: in test [1], the Efficacy amounted to 80%. Further, in test [2], the outcome was inactive.
For the compound `CCCCCCCCCCCC(=O)Nc1ccc2c(c1)c1ccccc1n2CC`, the Efficacy in test [1] is listed as -1%. Further, in test [2], the result was inactive.

The values above are taken from ChEMBL document CHEMBL3407471, “Development of potent inhibitors of pyocyanin production in Pseudomonas aeruginosa” (J Med Chem, 2015).
